“And” between values parts separate entries of the source, which are not always exact repeats. Equal entries are not always repeated.
Columns and labels:
[1] = target: T1, h15-LOX-1 (Homo sapiens, UniProt P16050); assay: Product analysis of h15-LOX-1 reactions; assay type: biochemical
T1 sequence (P16050 1-662): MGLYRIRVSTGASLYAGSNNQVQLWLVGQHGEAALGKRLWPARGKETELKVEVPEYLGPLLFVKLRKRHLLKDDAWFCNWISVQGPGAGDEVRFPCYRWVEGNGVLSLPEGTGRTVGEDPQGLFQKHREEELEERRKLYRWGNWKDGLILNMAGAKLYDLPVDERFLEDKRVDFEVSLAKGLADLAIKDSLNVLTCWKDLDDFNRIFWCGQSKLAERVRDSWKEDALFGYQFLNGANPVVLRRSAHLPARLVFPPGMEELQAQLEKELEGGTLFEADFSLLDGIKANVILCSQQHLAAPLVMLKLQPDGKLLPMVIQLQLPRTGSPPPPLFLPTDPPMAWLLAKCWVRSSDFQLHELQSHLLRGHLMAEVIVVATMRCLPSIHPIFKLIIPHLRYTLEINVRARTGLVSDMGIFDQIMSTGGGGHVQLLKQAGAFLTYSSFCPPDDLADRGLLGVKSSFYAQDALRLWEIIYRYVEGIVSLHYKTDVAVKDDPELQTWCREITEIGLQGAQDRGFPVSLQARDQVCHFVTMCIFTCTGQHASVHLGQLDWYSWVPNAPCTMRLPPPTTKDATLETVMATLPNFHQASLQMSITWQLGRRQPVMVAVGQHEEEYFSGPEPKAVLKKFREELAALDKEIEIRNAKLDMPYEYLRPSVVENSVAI
Procedure, shortened: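 h15-LOX-1 (0.125 μM, pH 7.5) or h12-LOX (0.300 μM, pH 8.0) was reacted in 25 mM HEPES at room temperature under ambient O2. Substrates were 10 μM DHA for 1 min (monitored at 234 nm) or 1 μM 14S-HpDHA for 20 min (h15-LOX-1) or 1 h (h12-LOX) (monitored at 270 nm). Reactions were quenched with acetic acid, spiked with d5-maresin-1, extracted into DCM and background-subtracted against a no-enzyme control. Split samples were run with or without trimethyl phosphite reduction. Products were identified by C18 LC-MS/MS (qTOF), N = 3.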

[2] = target: T2, h15-LOX-2 (Homo sapiens, UniProt O15296); assay: Steady-state kinetics of h15-LOX-2 with 14S-HpDHA; assay type: biochemical; settings: various 14S-HpDHA concentrations
T2 sequence (O15296 1-676): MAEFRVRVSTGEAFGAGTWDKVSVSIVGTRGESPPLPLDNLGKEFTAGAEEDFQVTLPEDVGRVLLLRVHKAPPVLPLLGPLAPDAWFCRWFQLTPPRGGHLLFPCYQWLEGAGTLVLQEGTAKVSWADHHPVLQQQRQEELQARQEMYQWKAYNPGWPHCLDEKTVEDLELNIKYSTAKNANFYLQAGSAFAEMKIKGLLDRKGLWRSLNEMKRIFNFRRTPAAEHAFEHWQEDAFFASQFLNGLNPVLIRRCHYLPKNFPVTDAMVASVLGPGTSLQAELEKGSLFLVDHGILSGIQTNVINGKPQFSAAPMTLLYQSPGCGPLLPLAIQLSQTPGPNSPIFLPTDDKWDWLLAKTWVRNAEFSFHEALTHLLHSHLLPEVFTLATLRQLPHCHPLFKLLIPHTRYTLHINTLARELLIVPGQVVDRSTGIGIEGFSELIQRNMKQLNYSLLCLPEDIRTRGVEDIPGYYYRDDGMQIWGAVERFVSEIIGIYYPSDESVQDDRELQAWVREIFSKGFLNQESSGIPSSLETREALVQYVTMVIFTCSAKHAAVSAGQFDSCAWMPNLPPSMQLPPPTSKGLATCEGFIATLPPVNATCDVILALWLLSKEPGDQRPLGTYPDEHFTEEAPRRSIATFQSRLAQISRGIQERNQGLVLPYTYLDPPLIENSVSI
Procedure, shortened: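 Reactions were run in a quartz cuvette containing 2 mL of 25 mM HEPES, pH 7.5, at room temperature, with 14S-HpDHA at various concentrations. The 14S-HpDHA stock was quantified at 234 nm in methanol (ε 27 000 M−1 cm−1). Product formation was followed by absorbance at 270 nm (ε 37 000 M−1 cm−1), with triplicate reactions.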

[3] = system: human platelets; assay: Collagen-stimulated platelet aggregation; assay type: cell-based; settings: ≥1 μM, 10 min incubation, collagen 0.25 μg/mL
Procedure, shortened: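 Washed human platelets were isolated by serial centrifugation and resuspended in Tyrode's buffer at 3 × 10^8/mL. They were preincubated with test compound (1–10 μM) for 10 min at 37 °C, then stimulated with 0.25 μg/mL collagen while stirring at 1100 rpm. Maximum aggregation was read as the light-transmittance change, mean ± SEM of 3–5 independent experiments. Comparison versus vehicle used one-way ANOVA with Dunnett's test.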

[4] = h15-LOX-1 + 1 μM 14S-HpDHA, 20 min, pH 7.5, ambient O2

SMILES: CC/C=C\C/C=C\C[C@@H](/C=C/C=C\C/C=C\C/C=C\CCC(=O)O)OO [14S-HpDHA, 14S-hydroperoxy-4Z,7Z,10Z,12E,16Z,19Z-docosahexaenoic acid]
- product profile: 7S,14S-EZE-diHpDHA [1, 4]: 29% and 29 ± 6%
- product profile: 13S,14S-epoxy-DHA (detected as 7S/R,14S-EEE-diHDHA) [1, 4]: 71% and 71 ± 6%
- product profile: 14S,20-diHpDHA [1, 4]: <1.0%
- loss in 7S,14S-EZE-diHpDHA production at increased pH ([1]; h15-LOX-1 + 14S-HpDHA, Figure S3): 7 fold
- reaction with h15-LOX-2 [2]: not to react
- reduction in aggregation compared to vehicle control [3]: > 90%
